According to ChEMBL document CHEMBL1157729, “Structure-activity relationship and mechanism of action studies of manzamine analogues for the control of neuroinflammation and cerebral infections” (J Med Chem, 2010):
Values after ≈ are worked out from the molar mass of the structure shown. Active and inactive are the calls of the source. The calls are words filed in the database; no cut-off is given here.

How the values were obtained:
[1] = tested on: Plasmodium falciparum; test: Antiplasmodial activity against chloroquine-sensitive Plasmodium falciparum D6 after 72 hrs by LDH assay; format: functional, organism-based; settings: Plasmodium falciparum, D6, 72 h; read-out: IC50
[2] = tested on: Plasmodium falciparum; test: Antiplasmodial activity against chloroquine-resistant Plasmodium falciparum W2 after 72 hrs by LDH assay; format: functional, organism-based; settings: Plasmodium falciparum, W2, 72 h; read-out: IC50
[3] = tested on: Vero; test: Cytotoxicity against african green monkey Vero cells after 48 hrs by neutral red assay; format: cell-based; settings: chlorocebus sabaeus
How it was run: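 Vero cells seeded at 25,000/well and grown 24 h, then exposed to serially diluted samples for 48 h. Viable cells measured by neutral red assay, with doxorubicin as positive control. IC50 taken from dose-response curves.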

[4] = tested on: Mycobacterium tuberculosis; test: Antimycobacterial activity against Mycobacterium tuberculosis H37Rv; format: functional, organism-based
[5] = tested on: Candida albicans; test: Antifungal activity against Candida albicans ATCC 90028; format: functional, organism-based
How it was run: (§1)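 Broth microdilution per modified CLSI method; samples serially diluted in 20% DMSO/saline, tested in duplicate; inocula set by OD630 of suspensions in incubation broth; growth read at 630 nm before and after incubation; amphotericin B drug control.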

[6] = tested on: Cryptococcus neoformans; test: Antifungal activity against Cryptococcus neoformans ATCC 90113; format: functional, organism-based; how it was run: as §1
[7] = tested on: Mycobacterium intracellulare; test: Antimycobacterial activity against Mycobacterium intracellular ATCC 23068; format: functional, organism-based
How it was run: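 Modified Franzblau method; samples serially diluted in 20% DMSO/saline, tested in duplicate; inoculum set by OD630; fluorescence read at 544ex/590em before and after incubation; ciprofloxacin drug control.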

[8] = Antineuroinflammatory activity in LPS-stimulated rat neonatal microglia assessed as inhibition of PMA-induced superoxide anion production preincubated 15 mins prior to PMA challenge measured after 70 mins; format: functional, cell-based
[9] = Antineuroinflammatory activity in LPS-stimulated rat neonatal microglia assessed as inhibition of PMA-induced TXB2 production preincubated 15 mins prior to PMA challenge measured after 70 mins; format: functional, cell-based
[10] = Antineuroinflammatory activity in LPS-stimulated rat neonatal microglia assessed as drug level causing 50% PMA-induced LDH release preincubated 15 mins prior to PMA challenge measured after 70 mins; format: functional
How it was run: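 Neonatal rat microglia (2 × 10^5/well) primed with E. coli LPS 0.3 ng/mL for 17 h at 35.9 °C, washed with HBSS, given compound (0.01–10 μM) or DMSO 15 min, then PMA 1 μM; LDH read spectrophotometrically after 70 min; LDH50 relative to Triton X-100 (0.1%) release; duplicates.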

[11] = tested on: Mycobacterium intracellulare; test: Ratio of IC50 for drug to ciprofloxacin against Mycobacterium intracellular ATCC 23068; format: functional
[12] = Selectivity index, ratio of IC50 for african green monkey (Cercopithecus aethiops) Vero cells to IC50 for chloroquine-sensitive Plasmodium falciparum; format: toxicity, cell-based
[13] = tested on: Mycobacterium tuberculosis; test: Antimycobacterial activity against Mycobacterium tuberculosis; format: functional
[14] = Selectivity index, ratio of IC50 for african green monkey (Cercopithecus aethiops) Vero cells to IC50 for chloroquine-resistant Plasmodium falciparum W2; format: toxicity, cell-based
[15] = tested on: Plasmodium berghei; test: Antiplasmodial activity against Plasmodium berghei NK65 infected in Swiss Webster mice (Mus musculus) assessed as suppression of parasitaemia at 10 mg/kg, intraperitoneally administered 1 day after infection for 3 days measured after 5 days post infection relative to control; format: functional; settings: route intraperitoneal
[16] = tested on: Plasmodium berghei; test: Antiplasmodial activity against Plasmodium berghei NK65 infected in Swiss Webster mice (Mus musculus) assessed as suppression of parasitaemia at 10 mg/kg, intraperitoneally administered 1 day after infection for 3 days measured after 7 days post infection relative to control; format: functional; settings: route intraperitoneal
[17] = tested on: Plasmodium berghei; test: Antiplasmodial activity against Plasmodium berghei NK65 infected in Swiss Webster mice (Mus musculus) assessed as survivability at 10 mg/kg, intraperitoneally administered 1 day after infection for 3 days measured after 28 days post infection; format: functional, organism-based; parameters: dose 10 mg/kg
[18] = tested on: Plasmodium berghei; test: Antiplasmodial activity against Plasmodium berghei NK65 infected in Swiss Webster mice (Mus musculus) at 10 mg/kg, intraperitoneally administered 1 day after infection for 3 days; format: functional; settings: route intraperitoneal
[19] = tested on: Plasmodium berghei; test: Antiplasmodial activity against Plasmodium berghei NK65 infected in Swiss Webster mice (Mus musculus) assessed as parasitaemia cure at 10 mg/kg, intraperitoneally administered 1 day after infection measured after 28 days post infection; format: functional
[20] = tested on: Plasmodium berghei; test: Toxicity in Plasmodium berghei NK65 infected Swiss Webster mice (Mus musculus) assessed as weight loss at 10 mg/kg, intraperitoneally administered 1 day after infection measured after 28 days post infection; format: organism-based; parameters: dose 10 mg/kg, route intraperitoneal; settings: in vivo, ip, 672 h
[21] = target: T1, Tubulin (Sus scrofa) (UniProt P02554+P02550); test: Inhibition of pig brain tubulin polymerization up to 30 mins by turbidimetry
T1 sequence (P02550 whole entry, looked up): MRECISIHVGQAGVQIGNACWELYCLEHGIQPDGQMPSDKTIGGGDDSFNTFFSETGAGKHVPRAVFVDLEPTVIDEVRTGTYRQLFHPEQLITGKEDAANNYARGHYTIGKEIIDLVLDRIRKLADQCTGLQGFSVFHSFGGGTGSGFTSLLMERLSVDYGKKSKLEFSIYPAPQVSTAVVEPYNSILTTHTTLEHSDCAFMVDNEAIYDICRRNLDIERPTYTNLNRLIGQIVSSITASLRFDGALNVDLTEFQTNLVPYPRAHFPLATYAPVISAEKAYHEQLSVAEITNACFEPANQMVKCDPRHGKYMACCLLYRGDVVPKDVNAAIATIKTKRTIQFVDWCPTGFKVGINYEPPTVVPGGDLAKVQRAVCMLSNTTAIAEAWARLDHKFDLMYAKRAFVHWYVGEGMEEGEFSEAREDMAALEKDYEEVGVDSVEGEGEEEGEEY
T1 sequence (P02554 whole entry, looked up): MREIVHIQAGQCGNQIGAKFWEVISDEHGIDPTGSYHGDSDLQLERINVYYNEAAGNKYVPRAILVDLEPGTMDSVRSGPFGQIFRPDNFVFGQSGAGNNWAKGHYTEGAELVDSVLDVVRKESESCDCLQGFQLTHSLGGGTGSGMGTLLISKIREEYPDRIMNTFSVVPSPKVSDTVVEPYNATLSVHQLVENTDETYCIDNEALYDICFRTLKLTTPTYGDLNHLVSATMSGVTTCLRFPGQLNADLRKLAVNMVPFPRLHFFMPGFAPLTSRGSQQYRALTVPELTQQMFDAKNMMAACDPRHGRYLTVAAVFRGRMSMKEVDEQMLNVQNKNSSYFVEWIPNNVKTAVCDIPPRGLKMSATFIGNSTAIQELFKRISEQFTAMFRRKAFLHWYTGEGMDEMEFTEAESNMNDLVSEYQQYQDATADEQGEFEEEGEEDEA

[22] = target: T1, Tubulin (Sus scrofa); test: Inhibition of pig brain tubulin polymerization after 30 to 60 mins in presence of GTP and glutamate by turbidimetry
[23] = tested on: HeLa; test: Cytotoxicity against human HeLa cells after 48 hrs by trypan blue exclusion assay; format: functional
[24] = tested on: HeLa; test: Cell cycle arrest in human HeLa cells assessed as increase in G0/G1 phase accumulation at 5 uM after 24 hrs by FACS analysis; format: functional
[25] = tested on: HeLa; test: Cell cycle arrest in human HeLa cells assessed as increase in G0/G1 phase accumulation at 10 uM after 24 hrs by FACS analysis; format: functional
[26] = tested on: HeLa; test: Cell cycle arrest in human HeLa cells assessed as increase in G0/G1 phase accumulation at 20 uM after 24 hrs by FACS analysis; format: functional
[27] = tested on: HeLa; test: Cell cycle arrest in human HeLa cells assessed as increase in S phase accumulation at 3 uM after 24 hrs by FACS analysis; format: functional
[28] = tested on: HeLa; test: Cell cycle arrest in human HeLa cells assessed as increase in S phase accumulation at 5 uM after 24 hrs by FACS analysis; format: functional
[29] = tested on: HeLa; test: Cell cycle arrest in human HeLa cells assessed as increase in S phase accumulation at 10 uM after 24 hrs by FACS analysis; format: functional
[30] = tested on: HeLa; test: Cell cycle arrest in human HeLa cells assessed as increase in G0/G1 phase accumulation at 3 uM after 24 hrs by FACS analysis; format: functional
[31] = tested on: HeLa; test: Cell cycle arrest in human HeLa cells assessed as increase in S phase accumulation at 20 uM after 24 hrs by FACS analysis; format: functional
[32] = tested on: HeLa; test: Cell cycle arrest in human HeLa cells assessed as decrease in G2/M phase accumulation at 3 uM after 24 hrs by FACS analysis; format: functional; parameters: scale not given: the % may be the effect or the level left
[33] = tested on: HeLa; test: Cell cycle arrest in human HeLa cells assessed as decrease in G2/M phase accumulation at 5 uM after 24 hrs by FACS analysis; format: functional; parameters: scale not given: the % may be the effect or the level left
[34] = tested on: HeLa; test: Cell cycle arrest in human HeLa cells assessed as decrease in G2/M phase accumulation at 10 uM after 24 hrs by FACS analysis; format: functional; parameters: scale not given: the % may be the effect or the level left
[35] = tested on: HeLa; test: Cell cycle arrest in human HeLa cells assessed as decrease in G2/M phase accumulation at 20 uM after 24 hrs by FACS analysis; format: functional; parameters: scale not given: the % may be the effect or the level left
[36] = tested on: Vero; test: Cytotoxicity against african green monkey Vero cells up to 4.6 ug/mL after 48 hrs by neutral red assay; format: cell-based; settings: chlorocebus sabaeus
How it was run: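 Vero cells were seeded at 25,000 cells/well and incubated for 24 h, then exposed to serially diluted samples for 48 h. Viable cells were counted by Neutral Red assay, with doxorubicin as positive control. IC50 was taken from dose-response curves.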

[37] = Cytotoxicity against LPS-stimulated rat neonatal microglia assessed as LDH release
How it was run: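 Rat neonatal microglia (2×10^5/well) primed with E. coli LPS (0.3 ng/mL) for 17 h at 35.9 °C. Washed into HBSS, given compound (0.01-10 μM) or DMSO for 15 min, then PMA (1 μM) for 70 min, in duplicate. LDH release read spectrophotometrically. LDH50 is the concentration giving 50% of the LDH release seen with 0.1% Triton X-100.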

COC(=O)c1cc2c([nH]c3ccccc32)c(C2=C[C@@]3(O)CC/C=C\CCCCN4CC[C@@H]2[C@]2(C[C@@H]5/C=C\CCCCN5[C@H]23)C4)n1
IC50 [1]: 0.011 mg/L (≈ 0.0181 µM)
IC50 [2]: 0.015 mg/L (≈ 0.0247 µM)
IC50 [3]: 0.2 mg/L (≈ 0.33 µM)
MIC [4]: > 64 mg/L
IC50 [5]: 20 mg/L (≈ 33 µM)
IC50 [6]: 2 mg/L (≈ 3.3 µM)
IC50 [7]: < 0.02 mg/L
IC50 [8]: 0.03 µM
IC50 [9]: 0.11 µM
Activity [10]: >10 µM
Ratio IC50 [11]: 5

COC(=O)C1Cc2c([nH]c3ccccc23)C(C2=C[C@@]3(O)CC/C=C\CCCCN4CC[C@@H]2[C@]2(C[C@@H]5/C=C\CCCCN5[C@H]23)C4)N1 (some centres not stated)
IC50 [1]: 0.1 mg/L (≈ 0.164 µM)
IC50 [2]: 0.17 mg/L (≈ 0.278 µM)
IC50 [3]: 1 mg/L (≈ 1.64 µM)
MIC [4]: > 64 mg/L
IC50 [5]: > 20 mg/L
IC50 [6]: 3.5 mg/L (≈ 5.73 µM)
IC50 [7]: 0.06 mg/L (≈ 0.0982 µM)
IC50 [8]: 8.6 µM
IC50 [9]: 4.9 µM
Activity [10]: 5 µM
Ratio IC50 [11]: 5

Oc1cccc2c1[nH]c1c(C3=C[C@@]4(O)CC/C=C\CCCCN5CC[C@@H]3[C@]3(CC6/C=C\CCCCN6[C@H]34)C5)nccc12 (some centres not stated)
Ratio IC50 [12]: 180
MIC [13]: 0.91 mg/L (≈ 1.61 µM)
selectivity ratio ([14]; Vero cells, read-out: Ratio IC50): 25
Ratio IC50 ([14]; vero): 140
IC50 [8]: > 10 µM
IC50 [9]: 0.5 µM
Activity [10]: >10 µM
Activity [15]: 100%
Activity [16]: 100%
Activity [17]: Active
MST [18]: > 28 days
Activity ([19]; route intraperitoneal): 80%
Activity [20]: Toxic

O[C@]12C=C(c3nccc4c3[nH]c3ccccc34)[C@@H]3CCN(CCCC/C=C\CC1)C[C@@]31C[C@@H]3/C=C\CCCCN3[C@H]12
inhibition [17]: inactive
inhibition [19]: inactive
inhibition [21]: inactive
inhibition [22]: inactive

CC(C)Cn1c2ccccc2c2ccnc(C3=C[C@@]4(O)CC/C=C\CCCCN5CC[C@@H]3[C@]3(C[C@@H]6/C=C\CCCCN6[C@H]34)C5)c21 [9-N-ISOBUTYLMANZAMINE A]
IC50 [1]: 0.039 mg/L (≈ 0.0645 µM)
IC50 [2]: 0.078 mg/L (≈ 0.129 µM)
IC50 [3]: 0.4 mg/L (≈ 0.661 µM)
MIC [4]: 4.6 mg/L (≈ 7.6 µM)
IC50 [5]: 10 mg/L (≈ 16.5 µM)
IC50 [6]: 3 mg/L (≈ 4.96 µM)
IC50 [7]: 1 mg/L (≈ 1.65 µM)
IC50 [8]: 5.7 µM
IC50 [9]: > 10 µM
Activity [10]: >10 µM
Activity [23]: >30 µg/mL
Activity [24]: 54.9%
Activity [25]: 51.1%
Activity [26]: 52.3%
Activity [27]: 16.6%
Activity [28]: 16.4%
Activity [29]: 19.5%
Activity [30]: 54.2%
Activity [31]: 19.1%
Activity [32]: 19.2%
Activity [33]: 17.8%
Activity [34]: 17%
Activity [35]: 17.4%

O[C@]12C=C(C3NCCc4c3[nH]c3ccccc43)[C@@H]3CCN(CCCC/C=C\CC1)C[C@@]31C[C@@H]3/C=C\CCCCN3[C@H]12 (some centres not stated) [MANZAMINE D]
IC50 [1]: 0.09 mg/L (≈ 0.163 µM)
IC50 [2]: 0.088 mg/L (≈ 0.159 µM)
Activity [36]: Non-toxic
IC50 [5]: 15 mg/L (≈ 27.1 µM)
IC50 [6]: 0.8 mg/L (≈ 1.45 µM)
IC50 [7]: 0.1 mg/L (≈ 0.181 µM)
IC50 [8]: 2.45 µM
IC50 [9]: 2.1 µM
Activity [10]: 1 µM
Activity [37]: Toxic
